Experimental data taken from ChEMBL document CHEMBL3124905, “Isothiocoumarin-3-carboxylic acid derivatives: synthesis, anticancer and antitrypanosomal activity evaluation” (Eur J Med Chem, 2014).

Tests used:
Type in all cases: functional
[1] = test system: Malme-3M; assay: Growth inhibition of human MALME-3M cells after 48 hrs by SRB assay
How it was run: (§1)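 NCI five-dose assay against the ~60-cell-line panel (nine cancer types). Tenfold dilutions from 10−4 to 10−8 M were used with continuous 48-h exposure and SRB absorbance readout. Percent growth was computed from time-zero, control and treated absorbances. GI50 is the concentration giving 50% lower net protein increase than controls. Values not reached are reported as beyond the tested range.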

[2] = Growth inhibition of human HOP92 cells after 48 hrs by SRB assay; settings: HOP-92, 48 h; for TGI: read-out: pTGI (converted); how it was run: as §1
[3] = test system: Trypanosoma brucei brucei; assay: Antitrypanosomal activity against bloodstream form of Trypanosoma brucei brucei strain 90-13 assessed as inhibition of parasite growth at 10 ug/ml after 72 hrs by resazurin reduction test; settings: strain 90-13, 72 h
How it was run: (§2)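 Trypanosoma brucei brucei 90-13 bloodstream forms, grown in HMI9 with 10% FCS at 37 °C under 5% CO2. Log-phase parasites were seeded at 10^5 cells/mL with or without inhibitor, with stocks prepared in DMSO. After 72 h, resazurin was added and fluorescence was read at 530/590 nm after a further 4 h. Percent growth inhibition was calculated versus drug-free parasites, with DMSO as control.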

[4] = test system: Trypanosoma brucei brucei; assay: Antitrypanosomal activity against bloodstream form of Trypanosoma brucei brucei strain 90-13 assessed as inhibition of parasite growth at 1 ug/ml after 72 hrs by resazurin reduction test; settings: strain 90-13, 72 h; how it was run: as §2
[5] = test system: SF-268; assay: Anticancer activity against human SF268 cells assessed as cell growth at 100 uM after 48 hrs by SRB assay; settings: SF-268, 48 h, read-out: Activity
How it was run: (§3)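 NCI one-dose primary screen on a three-line panel (breast MCF7, lung NCI-H460, CNS SF-268). Cells were inoculated and preincubated 24–48 h, then exposed to a single concentration of 10−4 M for 48 h. The endpoint was sulforhodamine B protein staining, and results are expressed as percent growth relative to untreated control cells. Negative values denote cytotoxicity.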

[6] = test system: NCI-H460; assay: Anticancer activity against human NCI-H460 cells assessed as cell growth at 100 uM after 48 hrs by SRB assay; settings: NCI-H460, 48 h, read-out: Activity; how it was run: as §3
[7] = test system: MCF7; assay: Anticancer activity against human MCF7 cells assessed as cell growth at 100 uM after 48 hrs by SRB assay; settings: MCF7, 48 h, read-out: Activity; how it was run: as §3

SMILES	GI50 [1]	TGI ([1]; read-out: pTGI (converted))	GI50 [2]	TGI [2]	inhibition at 10 µg/mL [3]	inhibition at 1 µg/mL [4]	growth at 100 µM [5]	growth at 100 µM [6]	growth at 100 µM [7]
COc1ccc2cc(C(=O)N3CCCCCC3)sc(=O)c2c1OC	34.7 µM	> 100 µM	2.75 µM	8.13 µM					
COc1ccc2cc(C(=O)Nc3cccc4ccccc34)sc(=O)c2c1OC			20.4 µM	69.2 µM	41.2%	20.8%			
O=C(Nc1nccs1)c1cc2ccccc2c(=O)s1							90%	93%	91%
CCOC(=O)c1ccc(NC(=O)c2cc3ccc(OC)c(OC)c3c(=O)s2)cc1					20.9%	-0.53%	117%	103%	105%
O=C(c1cc2ccccc2c(=O)s1)N1CCOCC1					8.15%	8.13%	111%	109%	114%
